# Test results taken from ChEMBL document CHEMBL1135620, “Cyclosporins: structure-activity relationships for the inhibition of the human FPR1 formylpeptide receptor” (J Med Chem, 2002).
# Target: T1, fMet-Leu-Phe receptor (Homo sapiens) (UniProt P21462)
# T1 sequence (whole entry): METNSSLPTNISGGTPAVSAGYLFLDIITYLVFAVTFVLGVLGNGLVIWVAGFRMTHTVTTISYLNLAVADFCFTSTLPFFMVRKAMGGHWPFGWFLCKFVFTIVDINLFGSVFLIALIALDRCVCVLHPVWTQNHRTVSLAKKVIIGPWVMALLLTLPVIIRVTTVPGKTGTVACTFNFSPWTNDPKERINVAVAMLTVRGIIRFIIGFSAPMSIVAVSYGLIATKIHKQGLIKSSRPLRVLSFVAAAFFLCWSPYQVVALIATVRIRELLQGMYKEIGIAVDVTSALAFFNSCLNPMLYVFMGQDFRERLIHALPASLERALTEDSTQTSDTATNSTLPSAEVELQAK
# Assay: Inhibitory activity against Human formylpeptide receptor (FPR) of human leukemia HL-60 cells
# Assay type: cell-based
# Outline: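 HL-60 cells differentiated 48 h with 0.2 mM dibutyryl cAMP, washed, then treated with 5 μM cytochalasin B (5–10 min, 37 °C). Stimulated 10 min with 30 nM f-MLF. N-acetyl-β-D-glucosaminidase release read at 410 nm on p-nitrophenyl substrate after spontaneous-release subtraction. Duplicate wells; IC20/IC50 as mean ± SD of independent experiments.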
row,Compound,IC20 [µM]
1,C/C=C/C[C@@H](C)[C@@H](O)[C@H]1C(=O)N[C@@H](CC)C(=O)NCC(=O)N(C)[C@H](CC(C)C)C(=O)N[C@H](C(C)C)C(=O)N(C)[C@H](CC(C)C)C(=O)N[C@@H](C)C(=O)N[C@H](CO)C(=O)N(C)[C@@H](CC(C)C)C(=O)N(C)[C@@H](CC(C)C)C(=O)N(C)[C@@H](C(C)C)C(=O)N1C,1.9
2,CC[C@@H]1NC(=O)[C@H](CC(C)C)N(C)C(=O)[C@H](C(C)C)N(C)C(=O)[C@H](CC(C)C)N(C)C(=O)[C@H](CC(C)C)N(C)C(=O)[C@@H](C)NC(=O)[C@H](C)NC(=O)[C@@H](CC(C)C)N(C)C(=O)[C@@H](C(C)C)NC(=O)[C@@H](CC(C)C)N(C)C(=O)CN(C)C1=O,> 10
3,CC(C)C[C@@H]1NC(=O)[C@@H](CC(C)C)N(C)C(=O)CN(C)C(=O)[C@H]([C@@H](C)O)NC(=O)[C@H]([C@H](O)[C@H](C)C/C=C/CO)N(C)C(=O)[C@H](C(C)C)N(C)C(=O)[C@H](CC(C)C)NC(=O)[C@H](CC(C)C)N(C)C(=O)[C@@](O)(C(C)C)NC(=O)[C@H](C)NC(=O)[C@@H](CC(C)C)N(C)C1=O,0.47
4,C/C=C/C[C@@H](C)[C@@H](O)[C@H]1C(=O)N[C@@H]([C@@H](C)O)C(=O)N(C)CC(=O)N(C)[C@H](CC(C)C)C(=O)N[C@H](C(C)C)C(=O)N(C)[C@H](CC(C)C)C(=O)N[C@@H](C)C(=O)N[C@H](C)C(=O)N(C)[C@@H](CC(C)C)C(=O)N(C)[C@@H](CC(C)C)C(=O)N[C@@H](C(C)C)C(=O)N1C,6.4
5,C/C=C/C[C@@H](C)[C@@H](O)[C@H]1C(=O)N[C@@H](C)C(=O)N(C)CC(=O)N(C)[C@H](CC(C)C)C(=O)N[C@H](C(C)C)C(=O)N(C)[C@H](CC(C)C)C(=O)N[C@@H](C)C(=O)N[C@H](C)C(=O)N(C)[C@@H](CC(C)C)C(=O)N[C@@H](CC(C)C)C(=O)N(C)[C@@H](C(C)C)C(=O)N1C,0.2
6,C/C=C/C[C@@H](C)[C@@H](O)[C@H]1C(=O)N[C@@H]([C@@H](C)O)C(=O)N(C)CC(=O)N(C)[C@H](CC(C)C)C(=O)N[C@@H](CC(C)C)C(=O)N(C)[C@H](CC(C)C)C(=O)N[C@@H](C)C(=O)N[C@](O)(C(C)C)C(=O)N(C)[C@@H](CC(C)C)C(=O)N[C@@H](CC(C)C)C(=O)N(C)[C@@H](C(C)C)C(=O)N1C,0.2
7,C/C=C/C[C@@H](C)[C@@H](O)[C@H]1C(=O)N[C@@H](CC)C(=O)N(C)CC(=O)N(C)[C@H](CC(C)C)C(=O)N[C@H](C(C)C)C(=O)N(C)[C@H](CC(C)C)C(=O)N[C@@H](C)C(=O)N[C@H](C)C(=O)N(C)[C@@H](CC(C)C)C(=O)N(C)[C@@H](CC(C)C)C(=O)N[C@@H](C(C)C)C(=O)N1C,3.8
8,CC/C=C/C[C@@H](C)[C@@H](O)[C@H]1C(=O)N[C@@H](C(C)C)C(=O)N(C)CC(=O)N(C)[C@H](CC(C)C)C(=O)N[C@H](C(C)C)C(=O)N(C)[C@H](CC(C)C)C(=O)N[C@@H](C)C(=O)N[C@H](C)C(=O)N(C)[C@@H](CC(C)C)C(=O)N(C)[C@@H](CC(C)C)C(=O)N(C)[C@@H](C(C)C)C(=O)N1C,3.9
9,CCC[C@@H]1NC(=O)[C@H](CC(C)C)N(C)C(=O)[C@H](C(C)C)N(C)C(=O)[C@H](CC(C)C)N(C)C(=O)[C@H](CC(C)C)N(C)C(=O)[C@@H](C)NC(=O)[C@H](C)NC(=O)[C@@H](CC(C)C)N(C)C(=O)[C@H](C(C)C)NC(=O)[C@@H](CC(C)C)N(C)C(=O)CN(C)C1=O,7.6
10,C/C=C/C[C@@H](C)[C@@H](O)[C@H]1C(=O)N[C@@H](CC)C(=O)N(C)CC(=O)N(C)[C@H](CC(C)C)C(=O)N[C@H](C(C)C)C(=O)N(C)[C@H](CC(C)C)C(=O)N[C@@H](C)C(=O)N[C@H](C)C(=O)N(C)[C@@H](CC(C)C)C(=O)N[C@@H](CC(C)C)C(=O)N(C)[C@@H](C(C)C)C(=O)N1C,0.65
11,CC/C=C/C[C@@H](C)[C@@H](O)[C@H]1C(=O)N[C@@H](CC)C(=O)N(C)[C@@H](Cc2ccccc2)C(=O)N(C)[C@H](CC(C)C)C(=O)N[C@H](C(C)C)C(=O)N(C)[C@H](CC(C)C)C(=O)N[C@@H](C)C(=O)N[C@H](C)C(=O)N(C)[C@@H](CC(C)C)C(=O)N(C)[C@@H](CC(C)C)C(=O)N(C)[C@@H](C(C)C)C(=O)N1C,> 10
12,C/C=C/C[C@@H](C)[C@@H](O)[C@H]1C(=O)N[C@@H](CCC)C(=O)N(C)CC(=O)N(C)[C@H](CC(C)C)C(=O)N[C@H](C(C)C)C(=O)N(C)[C@H](CC(C)C)C(=O)N[C@@H](C)C(=O)N[C@H](C)C(=O)N[C@@H](CC(C)C)C(=O)N(C)[C@@H](CC(C)C)C(=O)N(C)[C@@H](C(C)C)C(=O)N1C,2.1
13,CC[C@@H]1NC(=O)[C@H]([C@H](O)[C@H](C)C/C=C/CO)N(C)C(=O)[C@H](C(C)C)N(C)C(=O)[C@H](CC(C)C)N(C)C(=O)[C@H](CC(C)C)N(C)C(=O)[C@@H](C)NC(=O)[C@H](C)NC(=O)[C@@H](CC(C)C)N(C)C(=O)[C@@H](C(C)C)NC(=O)[C@@H](CC(C)C)N(C)C(=O)CN(C)C1=O,> 10
14,CC/C=C/C[C@@H](C)[C@@H](O)[C@H]1C(=O)N[C@@H](CC)C(=O)N(C)CC(=O)N(C)[C@@H](C(C)C)C(=O)N[C@H](C(C)C)C(=O)N(C)[C@H](CC(C)C)C(=O)N[C@@H](C)C(=O)N[C@H](C)C(=O)N(C)[C@@H](CC(C)C)C(=O)N(C)[C@@H](CC(C)C)C(=O)N(C)[C@@H](C(C)C)C(=O)N1C,1.44
15,C/C=C/C[C@@H](C)[C@@H](O)[C@H]1C(=O)N[C@@H]([C@@H](C)O)C(=O)N(C)CC(=O)N(C)[C@H](CC(C)C)C(=O)N[C@H](C(C)C)C(=O)N(C)[C@H](CC(C)C)C(=O)N[C@@H](C)C(=O)N[C@H](C)C(=O)N(C)[C@@H](CC(C)C)C(=O)N[C@@H](CC(C)C)C(=O)N(C)[C@@H](C(C)C)C(=O)N1C,2.05
16,C/C=C/C[C@@H](C)[C@@H](O)[C@H]1C(=O)N[C@@H]([C@@H](C)O)C(=O)N(C)CC(=O)N(C)[C@H](CC(C)C)C(=O)N[C@@H]([C@@H](C)CC)C(=O)N(C)[C@H](CC(C)C)C(=O)N[C@@H](C)C(=O)N[C@H](C)C(=O)N(C)[C@@H](CC(C)C)C(=O)N(C)[C@@H](CC(C)C)C(=O)N(C)[C@@H](C(C)C)C(=O)N1C,0.09
17,C/C=C/C[C@@H](C)[C@@H](O)[C@H]1C(=O)N[C@@H](CC)C(=O)N(C)CC(=O)N(C)[C@H](CC(C)C)C(=O)N[C@H](C(C)C)C(=O)N(C)[C@H](CC(C)C)C(=O)N[C@@H](C)C(=O)N[C@H](C)C(=O)N(C)[C@@H](CC(C)C)C(=O)N(C)[C@@H](CC(C)C)C(=O)N(C)[C@@H](C)C(=O)N1C,0.31
18,C/C=C/C[C@@H](C)[C@@H](O)[C@H]1C(=O)N[C@@H]([C@@H](C)O)C(=O)N(C)CC(=O)N(C)[C@H](CC(C)C)C(=O)N[C@@H]([C@@H](C)CC)C(=O)N(C)[C@H](CC(C)C)C(=O)N[C@@H](C)C(=O)N[C@](O)(C(C)C)C(=O)N(C)[C@@H](CC(C)C)C(=O)N[C@@H](CC(C)C)C(=O)N(C)[C@@H](C(C)C)C(=O)N1C,0.29
19,C/C=C/C[C@@H](C)[C@@H](O)[C@H]1C(=O)N[C@@H]([C@@H](C)O)C(=O)N(C)CC(=O)N[C@@H](CC(C)C)C(=O)N[C@@H](CC(C)C)C(=O)N(C)[C@H](CC(C)C)C(=O)N[C@@H](C)C(=O)N[C@](O)(C(C)C)C(=O)N(C)[C@@H](CC(C)C)C(=O)N[C@@H](CC(C)C)C(=O)N(C)[C@@H](C(C)C)C(=O)N1C,0.14
20,C/C=C/C[C@@H](C)[C@@H](O)[C@H]1C(=O)N[C@@H](CC)C(=O)N(C)CC(=O)N(C)[C@H](CC(C)C)C(=O)N[C@H](C(C)C)C(=O)N(C)[C@H](CC(C)C)C(=O)N[C@@H](C)C(=O)N[C@H](C)C(=O)N[C@@H](CC(C)C)C(=O)N(C)[C@@H](CC(C)C)C(=O)N(C)[C@@H](C(C)C)C(=O)N1C,0.53
21,CC[C@@H]1NC(=O)[C@H](CC2CCCCC2)N(C)C(=O)[C@H](C(C)C)N(C)C(=O)[C@H](CC(C)C)N(C)C(=O)[C@H](CC(C)C)N(C)C(=O)[C@@H](C)NC(=O)[C@H](C)NC(=O)[C@@H](CC(C)C)N(C)C(=O)[C@@H](C(C)C)NC(=O)[C@@H](CC(C)C)N(C)C(=O)CN(C)C1=O,1.69
22,CC[C@@H]1NC(=O)[C@H](C2CCCCC2C)N(C)C(=O)[C@H](C(C)C)N(C)C(=O)[C@H](CC(C)C)N(C)C(=O)[C@H](CC(C)C)N(C)C(=O)[C@@H](C)NC(=O)[C@@H](C)NC(=O)[C@@H](CC(C)C)N(C)C(=O)[C@@H](C(C)C)NC(=O)[C@@H](CC(C)C)N(C)C(=O)CN(C)C1=O (stereo partly specified),> 10
23,CC/C=C/C[C@@H](C)[C@@H](O)[C@H]1C(=O)N[C@@H](CC)C(=O)N(C)CC(=O)N(C)[C@H](CC(C)C)C(=O)N[C@H](C(C)C)C(=O)N(C)[C@H](CC(C)C)C(=O)N[C@@H](CC)C(=O)N[C@H](C)C(=O)N(C)[C@@H](CC(C)C)C(=O)N(C)[C@@H](CC(C)C)C(=O)N(C)[C@@H](C(C)C)C(=O)N1C,> 10
24,C/C=C/C[C@@H](C)[C@@H](O)[C@H]1C(=O)N[C@@H]([C@@H](C)O)C(=O)NCC(=O)N(C)[C@H](CC(C)C)C(=O)N[C@@H](CC(C)C)C(=O)N(C)[C@H](CC(C)C)C(=O)N[C@@H](C)C(=O)N[C@](O)(C(C)C)C(=O)N(C)[C@@H](CC(C)C)C(=O)N[C@@H](CC(C)C)C(=O)N(C)[C@@H](C(C)C)C(=O)N1C,0.13
25,CC/C=C/C[C@@H](C)[C@@H](O)[C@H]1C(=O)N[C@@H](CC)C(=O)N(C)CC(=O)N(C)[C@@H](CC(C)(C)O)C(=O)N[C@H](C(C)C)C(=O)N(C)[C@H](CC(C)C)C(=O)N[C@@H](C)C(=O)N[C@H](C)C(=O)N(C)[C@@H](CC(C)C)C(=O)N(C)[C@@H](CC(C)C)C(=O)N(C)[C@@H](C(C)C)C(=O)N1C,1.7
26,C/C=C/C[C@@H](C)C[C@H]1C(=O)N[C@@H](CC)C(=O)N(C)CC(=O)N(C)[C@H](CC(C)C)C(=O)N[C@H](C(C)C)C(=O)N(C)[C@H](CC(C)C)C(=O)N[C@@H](C)C(=O)N[C@H](C)C(=O)N(C)[C@@H](CC(C)C)C(=O)N(C)[C@@H](CC(C)C)C(=O)N(C)[C@@H](C(C)C)C(=O)N1C,2.4
